Experimental data gathered from unrelated publications.
SIGMAR1: Sigma non-opioid intracellular receptor 1 (SIGMAR1, Homo sapiens, UniProt Q99720)
HTR2A: 5-hydroxytryptamine receptor 2A (HTR2A, Homo sapiens, UniProt P28223)
Oprm1: Mu-type opioid receptor (Oprm1, Mus musculus, UniProt P42866)

Structure (SMILES) | target | effect on | technique | notes | endpoint | value
O=[N+]([O-])c1cn2c(n1)OC[C@@H](OCc1ccc(OC(F)(F)F)cc1)C2 | ddn (Mycobacterium tuberculosis, UniProt P9WP15) | binding | fluorescence | – | Kd | 13900 nM
CN[C@@H](C)[C@@H](O)c1ccccc1 | SIGMAR1 | ligand displacement | radioligand | – | Ki | > 10000 nM
NCCc1c[nH]c2ccc(Cl)cc12 | HTR2A | ligand displacement | radioligand | – | Ki | 889 nM
COC(=O)/C=C/C(=O)N[C@@H]1CC[C@@]2(O)[C@H]3Cc4ccc(O)c5c4[C@@]2(CCN3CC2CC2)[C@H]1O5 | Kappa-type opioid receptor (OPRK1, Homo sapiens, UniProt P41145, E297K) | ligand displacement | radioligand | cell membranes | IC50 | 4.29 nM
O=C(N[C@@H]1C=C[C@@]2(O)[C@H]3Cc4ccc(O)c5c4[C@@]2(CCN3CC2CC2)[C@H]1O5)c1c[nH]c2cccnc12 | Oprm1 | ligand displacement | radioligand | – | Ki | 0.41 nM
CN1CC[C@@]23CCCC[C@@H]2[C@@H]1Cc1ccc(O)cc13 | SIGMAR1 | ligand displacement | radioligand | – | Ki | 2670 nM
O=C(N[C@H]1C=C[C@@]2(O)[C@H]3Cc4ccc(O)c5c4[C@@]2(CCN3CC2CC2)[C@H]1O5)c1n[nH]c2ccccc12 | Oprm1 | ligand displacement | radioligand | – | Ki | 0.33 nM
NCCc1c[nH]c2cc(F)ccc12 | HTR2A | ligand displacement | radioligand | – | Ki | 606 nM
N#Cc1ccccc1-c1cc(-c2ccccn2)cn(-c2ccccc2)c1=O | Glutamate receptor ionotropic, kainate 2 (Grik2, Rattus norvegicus, UniProt P42260) | ion current | patch clamp | – | IC50 | 58000 nM
O=C(N[C@@H]1C=C[C@@]2(O)[C@H]3Cc4ccc(O)c5c4[C@@]2(CCN3CC2CC2)[C@H]1O5)c1c[nH]c2cnccc12 | Oprm1 | ligand displacement | radioligand | – | Ki | 0.56 nM
